Article PMC8458670 (Slas Discovery, 2022)

Legend:
SARS-CoV-2 nsp14 = SARS-CoV-2 nsp14 (Severe acute respiratory syndrome coronavirus 2, UniProt P0DTD1); assay: Radiometric nsp14 MTase activity assay; assay type: biochemical
[1] = target: nsp14 (amino acids 1-527) (Severe acute respiratory syndrome coronavirus 2, UniProt P0DTD1); assay: Surface plasmon resonance binding to biotinylated nsp14; set-up: species or system SARS-CoV-2
Method in brief: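 SPR used N-terminally biotinylated nsp14 (aa 1–527) coupled on a CM5 chip, with C-terminally biotinylated SETD3 (aa 1–605) as control. Test compounds were injected at five concentrations (0.6–50 µM, or 0.06–5 µM for some) at 50 µL/min. Running buffer was HBS-EP Plus (10 mM HEPES pH 7.4, 150 mM NaCl, 2 mM EDTA, 0.005% Tween-20) with 0.5% DMSO. Contact time was 60 s and dissociation 120 s, with blank-buffer and DMSO (0.4–0.6%) corrections.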

Compound: Nc1ncnc2c1ncn2[C@@H]1O[C@H](CSCC[C@H](N)C(=O)O)[C@@H](O)[C@H]1O [SAH, S-Adenosylhomocysteine]
- IC50 (SARS-CoV-2 nsp14): 130 ± 30 nM
- Kd [1]: 140 nM
